Test results: ChEMBL document CHEMBL1909596, “Synthesis and evaluation of chromenyl barbiturates and thiobarbiturates as potential antitubercular agents” (Bioorg Med Chem Lett, 2011)
≈ marks a conversion by molar mass, not a printed value.

tested on: Mycobacterium tuberculosis; experiment: Antimycobacterial activity against Mycobacterium tuberculosis H37Rv ATCC 27294 by microplate alamar blue assay; type: functional, organism-based; conditions: not given
In short: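 Strain grown in BACTEC 12B medium, broth microdilution with Alamar Blue read-out (TAACF protocol). Primary screen at 6.25 µg/mL; compounds reaching ≥90% growth inhibition retested in 10 twofold dilutions, typically from 100. MIC taken as the lowest concentration giving 90% fluorescence reduction relative to controls. Fluorescent compounds tested in BACTEC 460 radiometric system instead. Rifampin control.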

| SMILES | IC50 | IC90 |
| --- | --- | --- |
| Cc1c(C(=O)c2ccc(Cl)cc2)oc2cc3occ(C=C4C(=O)NC(=O)NC4=O)c(=O)c3cc12 | 65.1 µg/mL (≈ 136 µM) | 93 µg/mL (≈ 195 µM) |
| Cc1c(C(=O)c2ccc(Br)cc2)oc2cc3occ(C=C4C(=O)NC(=O)NC4=O)c(=O)c3cc12 | 38.5 µg/mL (≈ 73.9 µM) | 55.4 µg/mL (≈ 106 µM) |
| COc1ccc(C(=O)c2oc3cc4occ(C=C5C(=O)NC(=O)NC5=O)c(=O)c4cc3c2C)cc1 | > 100 µg/mL | > 100 µg/mL |
| Cc1ccc(C(=O)c2oc3cc4occ(C=C5C(=O)NC(=O)NC5=O)c(=O)c4cc3c2C)cc1 | 55.2 µg/mL (≈ 121 µM) | 84.7 µg/mL (≈ 186 µM) |
| Cc1c(C(=O)c2ccc(-c3ccccc3)cc2)oc2cc3occ(C=C4C(=O)NC(=O)NC4=O)c(=O)c3cc12 | > 100 µg/mL | > 100 µg/mL |
| Cc1c(C(=O)c2ccc(Cl)cc2)oc2cc3occ(C=C4C(=O)NC(=S)NC4=O)c(=O)c3cc12 | 42 µg/mL (≈ 85.3 µM) | 63.8 µg/mL (≈ 129 µM) |
| COc1ccc(C(=O)c2oc3cc4occ(C=C5C(=O)NC(=S)NC5=O)c(=O)c4cc3c2C)cc1 | > 100 µg/mL | > 100 µg/mL |
| Cc1c(C(=O)c2ccccc2)oc2cc3occ(C=C4C(=O)NC(=S)NC4=O)c(=O)c3cc12 | > 100 µg/mL | > 100 µg/mL |
| Cc1cc(=O)oc2cc3occ(C=C4C(=O)NC(=O)NC4=O)c(=O)c3cc12 | > 100 µg/mL | > 100 µg/mL |
| Cc1cc(=O)oc2c(C)c3occ(C=C4C(=O)NC(=O)NC4=O)c(=O)c3cc12 | 4.71 µg/mL (≈ 12.4 µM) | 5.9 µg/mL (≈ 15.5 µM) |
| Cc1cc(=O)oc2cc3occ(C=C4C(=O)NC(=S)NC4=O)c(=O)c3cc12 | > 100 µg/mL | > 100 µg/mL |
| NC(=O)c1cnccn1 [PYRAZINAMIDE] |  | > 20 µg/mL |

tested on: not listed separately; experiment: Cytotoxicity against african green monkey Vero cells after 72 hrs by celltiter-glo luminescent cell viability assay; type: cell-based; conditions: chlorocebus sabaeus
In short: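 VERO cells exposed to compounds for 72 h. Viability read from ATP content by luminescence. CC50 derived by curve fitting of dose–response curves.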

| SMILES | CC50 at 72 h |
| --- | --- |
| Cc1cc(=O)oc2c(C)c3occ(C=C4C(=O)NC(=O)NC4=O)c(=O)c3cc12 | 14.3 µg/mL (≈ 37.5 µM) |

tested on: not listed separately; experiment: Selectivity index, ratio of CC50 african green monkey Vero cells to IC90 for Mycobacterium tuberculosis H37Rv ATCC 27294; type: toxicity, cell-based; conditions: not given
In short: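 SI calculated as VERO CC50 (72 h luminescent ATP viability assay, curve-fitted) divided by the MABA MIC (90% fluorescence reduction endpoint) for H37Rv.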

| SMILES | selectivity ratio |
| --- | --- |
| Cc1cc(=O)oc2c(C)c3occ(C=C4C(=O)NC(=O)NC4=O)c(=O)c3cc12 | 2.41 |
